Entries after “also recorded” stand apart in the source; their conditions may differ.
Key:
[1] = Safety and tolerability in healthy subjects; format: in vivo, human
CYP3A4 [2] = conditions: co-administration with ketoconazole, strong inhibitor of CYP3A4; cited from earlier work
CYP2C8 [3] = conditions: cited from earlier work
[4] = high first-pass effect; cited from earlier work
OATP1B1 = conditions: co-administration of cyclosporin, inhibitor of OATP1B1; cited from earlier work
BCRP and OATP1B1 = format: in vivo, human; conditions: repeat dosing of vercirnon 500 mg BID, rosuvastatin probe, healthy subjects
Outline: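 Open-label, single-sequence study in 24 healthy adults aged 18–55. Rosuvastatin 10 mg oral tablet was given alone on day 4 and again on day 14 with vercirnon 500 mg BID after meals (days 5–14). Dosing was 30 min after breakfast with 240 mL water. Serial plasma samples were taken over 48 h. Non-compartmental AUC0–∞ was loge-transformed and analysed in a mixed-effects model (treatment fixed, subject random), giving a geometric LS mean ratio with 90% CI.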

OAT1 = conditions: ref ChemoCentryx and GlaxoSmithKline, data on file; cited from earlier work
[5] = oral administration 250 to 1,000 mg; cited from earlier work
CYP2C8 [6] = target: T1, CYP2C8 (Homo sapiens, UniProt P10632); format: in vivo; conditions: repeat dosing of vercirnon 500 mg BID, pioglitazone probe, healthy subjects
T1 sequence (P10632 1-490): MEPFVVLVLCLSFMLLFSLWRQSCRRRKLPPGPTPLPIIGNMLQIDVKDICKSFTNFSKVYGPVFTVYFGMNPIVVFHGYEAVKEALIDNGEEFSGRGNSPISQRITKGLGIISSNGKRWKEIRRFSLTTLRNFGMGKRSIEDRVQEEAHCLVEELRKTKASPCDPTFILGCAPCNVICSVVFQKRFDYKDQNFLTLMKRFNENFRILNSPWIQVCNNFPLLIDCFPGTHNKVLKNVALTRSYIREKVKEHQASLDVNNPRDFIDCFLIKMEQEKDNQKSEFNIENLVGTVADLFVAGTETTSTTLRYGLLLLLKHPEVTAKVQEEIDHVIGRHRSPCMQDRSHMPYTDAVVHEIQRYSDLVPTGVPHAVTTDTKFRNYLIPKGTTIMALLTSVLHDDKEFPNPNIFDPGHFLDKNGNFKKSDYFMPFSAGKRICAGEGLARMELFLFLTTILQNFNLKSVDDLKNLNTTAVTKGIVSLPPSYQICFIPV

OAT3 = conditions: ref ChemoCentryx and GlaxoSmithKline, data on file; cited from earlier work
CYP3A4 [7] = target: CYP3A4 (Homo sapiens, UniProt P08684); format: in vivo; conditions: repeat dosing of vercirnon 500 mg BID, midazolam probe, healthy subjects
Chain of CYP3A4 (Homo sapiens, UniProt P08684) (P08684 whole entry): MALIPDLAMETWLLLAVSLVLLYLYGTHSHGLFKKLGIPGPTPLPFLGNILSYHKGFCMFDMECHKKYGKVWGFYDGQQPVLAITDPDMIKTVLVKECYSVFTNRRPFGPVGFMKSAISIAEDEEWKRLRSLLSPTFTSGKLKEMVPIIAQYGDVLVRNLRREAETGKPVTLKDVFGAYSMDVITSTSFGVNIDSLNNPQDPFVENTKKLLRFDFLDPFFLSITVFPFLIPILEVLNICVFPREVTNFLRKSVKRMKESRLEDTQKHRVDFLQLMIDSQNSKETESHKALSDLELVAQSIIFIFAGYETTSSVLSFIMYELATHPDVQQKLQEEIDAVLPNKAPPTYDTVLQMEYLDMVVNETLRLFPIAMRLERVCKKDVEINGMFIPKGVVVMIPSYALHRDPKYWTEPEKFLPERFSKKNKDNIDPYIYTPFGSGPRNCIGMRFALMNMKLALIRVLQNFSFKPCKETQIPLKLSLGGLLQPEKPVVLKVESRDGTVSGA

OAT1B1 = conditions: ref ChemoCentryx and GlaxoSmithKline, data on file; cited from earlier work
CYP2C19 = CYP2C19 (Homo sapiens, UniProt P33261); format: in vivo; conditions: repeat dosing of vercirnon 500 mg BID, omeprazole probe, healthy subjects
Chain of CYP2C19 (P33261 whole entry): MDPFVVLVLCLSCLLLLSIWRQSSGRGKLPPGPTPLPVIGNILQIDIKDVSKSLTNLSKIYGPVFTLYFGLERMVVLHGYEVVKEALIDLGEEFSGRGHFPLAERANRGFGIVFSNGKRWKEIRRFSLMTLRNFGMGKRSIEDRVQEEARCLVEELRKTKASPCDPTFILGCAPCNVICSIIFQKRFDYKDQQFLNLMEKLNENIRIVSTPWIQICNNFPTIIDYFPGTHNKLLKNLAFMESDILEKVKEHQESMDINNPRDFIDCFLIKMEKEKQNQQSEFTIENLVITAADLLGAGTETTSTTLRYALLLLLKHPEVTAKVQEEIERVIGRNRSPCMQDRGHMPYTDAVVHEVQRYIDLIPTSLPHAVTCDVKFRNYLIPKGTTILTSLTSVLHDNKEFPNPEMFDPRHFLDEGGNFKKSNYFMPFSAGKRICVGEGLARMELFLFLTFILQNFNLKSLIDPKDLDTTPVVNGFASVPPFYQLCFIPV

[8] = read-out: maximum observed concentration [Cmax] range; likely therapeutic plasma concentrations; ref ChemoCentryx, data on file; cited from earlier work
[9] = ref ChemoCentryx, data on file; cited from earlier work
[10] = ref ChemoCentryx, data on file; cited from earlier work; remark: listed apart in the source
[11] = multiple oxidative and reductive pathways, including CYP3A4, CYP2C19 and CYP2B6; ref ChemoCentryx, data on file; cited from earlier work
[12] = system: human p-glycoprotein transporter protein; conditions: ref ChemoCentryx, data on file; cited from earlier work
[13] = format: in vivo, human; conditions: day 10 compared with day 5, vercirnon 500 mg BID
Outline: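 Vercirnon 500 mg BID, taken after meals, starting study day 5. Six volunteers had serial plasma sampling over 24 h on days 5 and 10 for vercirnon and two metabolites. Non-compartmental AUC0–τ, Cmax and tmax were determined. Accumulation ratio for AUC0–τ and Cmax compared day 10 with day 5. Metabolite:parent AUC0–τ ratios were molar. Steady state was tested on day 6–11 troughs from all 24 subjects by the 90% CI of the regression slope.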

[14] = system: breast cancer resistant protein (BCRP); conditions: ref ChemoCentryx and GlaxoSmithKline, data on file; cited from earlier work
CYP2C8 [15] = conditions: strong inhibitor of CYP2C8; cited from earlier work

Cc1ncc2n1-c1ccc(Cl)cc1C(c1ccccc1F)=NC2 [Midazolam, reference compound]
Somnolence, number of subjects reporting ([1]; of 24 subjects, on 19 occasions, midazolam alone or midazolam + vercirnon): 13 subjects

CCc1ccc(CCOc2ccc(CC3SC(=O)NC3=O)cc2)nc1 (stereo not drawn) [Pioglitazone]
Increase of pioglitazone (CYP3A4 [2]): 34% | Increase of pioglitazone AUC (CYP2C8 [3]; co-administration with gemfibrozil): 3.4 fold | Decrease of exposure (AUC) of pioglitazone (CYP2C8 [3]; co-administration with rifampin, inducer of CYP2C8): 54%

CC(C)c1nc(N(C)S(C)(=O)=O)nc(-c2ccc(F)cc2)c1/C=C/[C@@H](O)C[C@@H](O)CC(=O)O [Rosuvastatin]
bioavailability [4]: ~20% | Increase of rosuvastatin AUC (OATP1B1): 7 fold

CC(C)(C)c1ccc(S(=O)(=O)Nc2ccc(Cl)cc2C(=O)c2cc[n+]([O-])cc2)cc1 [Vercirnon]
Tolerability ([1]; 24 healthy subjects, all treatments over 14 days, vercirnon 500 mg BID): well tolerated | Effect on BCRP or OATP1B1 transporter activity (BCRP and OATP1B1): no clinically significant effect | Inhibition of OAT1 in vitro (OAT1): can inhibit | time to maximum concentration (tmax) [5]: 3 to 4 h | Effect on CYP2C8 enzyme activity (CYP2C8 [6]): no clinically significant effect | Inhibition of OAT3 in vitro (OAT3): can inhibit | Effect on CYP3A4 enzyme activity (CYP3A4 [7]): no clinically significant effect | Inhibition of OAT1B1 in vitro (OAT1B1): has the potential to inhibit; also recorded: can inhibit | Effect on CYP2C19 enzyme activity (CYP2C19): no clinically significant effect | Cmax [8]: 3 to 5 µM | protein bound [9]: > 90% | Permeability [10]: passively permeable | Metabolism [11]: extensively metabolised | Substrate for human p-glycoprotein transporter protein or other transport proteins [12]: unlikely to be a substrate | Average accumulation in terms of AUC0–τ [13]: 14% | Average accumulation in terms of Cmax [13]: 3% | Inhibition of BCRP in vitro [14]: can inhibit

Cc1ccc(C)c(OCCCC(C)(C)C(=O)O)c1 [gemfibrozil]
Ki (CYP2C8 [15]): 69 to 75 µM
